The source of these data is ChEMBL document CHEMBL4699411, “A3- and A2B-nitrocorroles: synthesis and antiviral activity evaluation against human cytomegalovirus infection” (RSC Med Chem, 2020).

Data set [1] relates to Human betaherpesvirus 5. Kind of data set: Antiviral activity against Human cytomegalovirus infected in ARPE-19 cells measured after 10 days by fluorescence based microscopic analysis. Format: functional, cell-based. The settings on record: Human betaherpesvirus 5, ARPE-19, 240 h; read-out: IC50. In a few lines:
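Cells were ARPE-19 in phenol red-free DMEM with 10% FBS, seeded 8k/well. At 24 h they received a range of compound concentrations and hCMV ANCHOR at MOI 10, then were fixed 10 days post infection. Imaging scored infection rate (fluorescent/total cells) and ANCHOR spot intensity over ≥1000 cells/well, normalized to DMSO and used to derive IC50; mean of three wells ± SD.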

A short description of data set [2]: Cytotoxicity against human MRC5 cells assessed as reduction in nuclei count measured after 6 days for Hoechst 33342 staining based microscopic analysis. It counts as cell-based. The settings on record: time 6 day. In a few lines: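 MRC-5 fibroblasts seeded at 8k/well in complete DMEM with 10% FBS and treated 24 h later with increasing compound concentrations. Incubated 6 days at 37 °C, 5% CO2. Formalin-fixed, Hoechst 33342 (1 μg mL–1) stained, and nuclei counted by high-content imaging. Counts normalized to DMSO wells. CC50 is the concentration halving the nuclei count. Mean of two wells ± SD.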

Data set [3] relates to Human betaherpesvirus 5. Kind of data set: Antiviral activity against Human cytomegalovirus harboring ANCHOR infected in MRC5 cells assessed as reduction in virus-induced cytopathic effect. It counts as functional, cell-based. A general note: Protection from cytopathic effect is a common read-out in antiviral testing.
Data set [4] has as its system Human betaherpesvirus 5. Description: Antiviral activity against Human cytomegalovirus harboring ANCHOR infected in ARPE-19 cells assessed as reduction in viral replication at 0.75 uM measured after 6 days by microscopic analysis relative to control. Format: functional. The settings on record: time 6 day. The essentials: (§1)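 ARPE-19 epithelial cells grown in phenol red-free DMEM with 10% FBS, seeded 8k/well. After 24 h they were treated with compound and infected with hCMV ANCHOR (fluorescently labelled viral DNA) at MOI 10, then fixed 6 days post infection. High-content imaging scored infection rate (fluorescent/total cells) and replication (integrated ANCHOR spot intensity) over ≥1000 cells/well, normalized to DMSO; mean of three wells ± SD.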

A short description of data set [5]: Selectivity index, ratio of CC50 for human MRC5 cells assessed as reduction in nuclei count measured after 6 days for Hoechst 33342 staining based microscopic analysis to EC50 Human cytomegalovirus infected in MRC5 cells measured after 6 days by microscopic analysis. The note with it: time 6 day, read-out: Ratio CC50/EC50. It counts as toxicity, cell-based. In a few lines:
(§2)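 CC50 comes from Hoechst nuclei counts after compound treatment, normalized to DMSO. IC50 comes from hCMV ANCHOR infection at MOI 1 in MRC-5 (read 6 dpi) or MOI 10 in ARPE-19 (read 10 dpi). Infection rate is fluorescent cells over total cells, from at least 1000 cells per well, in triplicate wells. SI is CC50 divided by IC50.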

The test system of data set [6] is Human betaherpesvirus 5. Kind of data set: Antiviral activity against Human cytomegalovirus infected in MRC5 cells measured after 6 days by fluorescence based microscopic analysis. It counts as functional, cell-based. The note with it: Human betaherpesvirus 5, MRC5, 144 h; read-out: IC50. In a few lines:
(§3)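 MRC-5 primary fibroblasts in phenol red-free DMEM with 10% FBS were seeded 8k/well. At 24 h they were treated with compound, infected with hCMV ANCHOR at MOI 1, and fixed 6 days post infection. High-content imaging gave infection rate (fluorescent/total cells) and replication (integrated ANCHOR spot intensity) over ≥1000 cells/well, normalized to DMSO; mean of three wells ± SD.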

Data set [7] can be described thus: Selectivity index, ratio of CC50 for human ARPE-19 cells assessed as reduction in nuclei count measured after […] 33342 staining based microscopic analysis to EC50 Human cytomegalovirus infected in ARPE-19 cells measured after 10 days by microscopic analysis. It counts as toxicity, cell-based. The settings on record: read-out: Ratio CC50/EC50. The essentials: as §2

Data set [8] concerns Human betaherpesvirus 5. Description: Antiviral activity against Human cytomegalovirus harboring ANCHOR infected in MRC5 cells assessed as reduction in viral infection at 0.75 uM measured after 6 days by microscopic analysis relative to control. It counts as functional. More on the design: scale not given: the % may be the effect or the level left. The note with it: time 6 day. In a few lines: as §3

Data set [9] can be described thus: Cytotoxicity against human ARPE-19 cells assessed as reduction in nuclei count measured after 10 days for Hoechst 33342 staining based microscopic analysis. Format: cell-based. The settings on record: time 10 day. In a few lines: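 ARPE-19 epithelial cells seeded at 8k/well in complete DMEM with 10% FBS and treated with increasing compound concentrations 24 h later. Incubated 10 days at 37 °C. Formalin-fixed, stained with Hoechst 33342 (1 μg mL–1), and nuclei counted by high-content imaging. Counts normalized to DMSO wells. CC50 is the concentration reducing nuclei count by 50%. Mean of two wells ± SD.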

Data set [10] deals with Human betaherpesvirus 5. Kind of data set: Antiviral activity against Human cytomegalovirus harboring ANCHOR infected in MRC5 cells assessed as reduction in viral replication at 0.75 uM measured after 6 days by microscopic analysis relative to control. It counts as functional. The settings on record: time 6 day. More on the design: scale not given: the % may be the effect or the level left. In a few lines:
as §3

The test system of data set [11] is Human betaherpesvirus 5. Description: Antiviral activity against Human cytomegalovirus harboring ANCHOR infected in ARPE-19 cells assessed as reduction in viral infection at 0.75 uM measured after 6 days by microscopic analysis relative to control. Format: functional. The settings on record: time 6 day. In a few lines:
as §1

In data set [12] the test system is Human betaherpesvirus 5. Kind of data set: Antiviral activity against Human cytomegalovirus harboring ANCHOR infected in MRC5 cells assessed as reduction in viral infection at measured after 6 days by microscopic analysis relative to control. The note with it: time 6.0 day. Format: functional, cell-based. The essentials: as §3
Data set [13] relates to Human betaherpesvirus 5. Kind of data set: Antiviral activity against Human cytomegalovirus infected in MRC5 cells assessed as reduction in viral plaque at 1.25 uM measured after 6 days by microscopic analysis. The settings on record: time 6.0 day. It counts as functional, cell-based. The essentials:
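MRC-5 fibroblasts seeded at 8k cells/well and infected 24 h later with fluorescent hCMV ANCHOR strain at MOI 1, with compound added at increasing concentrations. Cultured 6 days, fixed with formalin, nuclei stained with Hoechst, and imaged by high-content microscopy. Fluorescent plaques and replication centres were scored against DMSO-treated cells.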

Data set [14] deals with Human betaherpesvirus 5. Kind of data set: Antiviral activity against Human cytomegalovirus infected in MRC5 cells assessed as reduction in viral plaque at 2.5 uM measured after 6 days by microscopic analysis relative to control. On the set-up: scale not given: the % may be the effect or the level left. The settings on record: time 6 day. Format: functional. The essentials:
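Compound-treated MRC-5 fibroblasts were infected with hCMV ANCHOR at MOI 1, fixed 6 days post infection and imaged by fluorescence microscopy. Fluorescent viral plaques and replication centres were compared against vehicle (DMSO)-treated wells.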

Data set [15] has as its system Human betaherpesvirus 5. Kind of data set: Antiviral activity against Human cytomegalovirus harboring ANCHOR infected in ARPE-19 cells assessed as reduction in viral infection measured after 10 days by microscopic analysis relative to control. The note with it: time 10.0 day.

Active and inactive are the calls of the source. The rule behind the calls is not given here.

As to `O=[N+]([O-])c1ccc(F)c(-c2c3nc(c4ccc([nH]4)c(-c4cc([N+](=O)[O-])ccc4F)c4ccc([nH]4)c(-c4cc([N+](=O)[O-])ccc4F)c4ccc2[nH]4)C=C3)c1`, the IC50 (in general, the concentration at which inhibition is half-maximal) in data set [1] amounted to 1300 nM; in data set [6], 1500 nM. Moreover, the CC50 (commonly the concentration at which the toxic effect on the cells reaches its halfway point) at 144 h in [2] was 3700 nM. Besides, the outcome in data set [3] was Active. For the same compound, the “fold change (FC)” value in data set [4] is 5; in [11], 10. Also, the selectivity ratio at 144 h in data set [5] worked out at 2.4. Also, in [7], the selectivity ratio amounted to 39. Besides, the Activity turned out to be 60% in data set [8] and 80% in [10]. For the same compound, in [9], the CC50 at 240 h was 50000 nM.

Consider `O=[N+]([O-])c1cccc(-c2c3nc(c4ccc([nH]4)c(-c4cccc([N+](=O)[O-])c4F)c4ccc([nH]4)c(-c4cccc([N+](=O)[O-])c4F)c4ccc2[nH]4)C=C3)c1F`, for which the values for the IC50 in data set [1] and in data set [6] were 600 nM and 1800 nM, respectively. In addition, the results for the Activity entry in data set [12], in data set [14] and in [15] were “Dose-dependent effect”, 100% and “Dose-dependent effect”, respectively. Also, the outcome in data set [13] was Active. For the same compound, in data set [2], the CC50 at 144 h was above 50000 nM. For the same compound, in [5], the selectivity ratio at 144 h was above 27. In addition, the selectivity ratio in [7] was above 82. Also, in data set [9], the CC50 at 240 h is above 50000 nM.
